The values that follow come from the EternaBench riboswitch data.

The term apparent Kd denotes a dissociation constant that holds for the conditions of the assay.

The subject of the data set is MS2 coat protein. The data set can be described thus: apparent Kd, MS2 coat protein; higher = weaker binding; RNA-MaP array; FMN 200 µM where present. In a few lines:
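Green signal was scaled to red-channel RNA signal and control-cluster median Fmax, and the apparent Kd was taken as the median of filtered per-cluster binding-curve fits. The binding series used SNAP-549-labelled MS2 coat protein from 0.7 or 1.5 nM, doubling to 3 µM, on designs transcribed by stalled E. coli RNA polymerase on Illumina sequencing-chip clusters. Each series ran without and then with constant ligand in 100 mM Tris-HCl pH 7.5, 80 mM KCl, 4 mM MgCl2, BSA, DTT, yeast tRNA and Tween-20.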

[1] abbreviates: designed as: OFF switch for flavin mononucleotide, no ligand.
Setting [2] is: ligand present: flavin mononucleotide, designed as: OFF switch for flavin mononucleotide.
Where [3] appears, read: designed as: ON switch for flavin mononucleotide, no ligand.
The mark [4] stands for this setting: ligand present: flavin mononucleotide, designed as: ON switch for flavin mononucleotide.

With “UCAUGUUUAGAGGAUAUGAUUACUCUAGAGUGAUCAGAAGGCUAGACAUGAGGAUCACCCAUGUCAGAACAUGU”, the “apparent Kd” value under setting [1] turned out to be 34.4 nM and the “apparent Kd” value under setting [2] worked out at 24.8 nM.

With “ACAUGAGAUCGAGGAUAUUUUGUACCUACAUGUGACAUGAGGAUCACCCAUGUGGUAAGUAUGAGAAAGAAGGCGAAGAUAUGU”, the “apparent Kd” value turned out to be 41.4 nM under setting [3] and 22.1 nM under setting [4].

As to “GACUACGAGGGAGGAUAUCCUCAUUAAAAUGGUGGAGAAGGCCCUCUACAUGAGGAUCACCCAUGUAUCGCUAUAGUCAGAAAU”, the “apparent Kd” value turned out to be 10.8 nM under setting [3] and 6.53 nM under setting [4].

For “ACAUACAUUCGAGGAUAUCGGUGAACAAAUUAACGAGAAGGCGAAAUACUUUUUAAUCUUAUAAACAUGAGGAUCACCCAUGUA”, the “apparent Kd” value amounted to 19.9 nM under setting [3] and 20.7 nM under setting [4].

With “GGGCCGUAGUAGAAGGGAUAUACGAUAGGUAUAUCAGGAUAUACAUGAGGAUCACCCAUGUUCUUACAGUGAUAGUCCUCCCUA”, the “apparent Kd” value came to 28.4 nM under setting [1] and 65.8 nM under setting [2].

On to “GUAGCGUAUGUAGGAUAUCGGUCAGUUUCUGAUCGAGAAGGACAUGAGGAUCACCCAUGUAAAUUACCGACUUUGUCGGGCUGC”, for which the “apparent Kd” value under setting [1] was found to be 8.06 nM and the “apparent Kd” value under setting [2] came out at 12.4 nM.

As to “GAUCCACAUGAGGAUCACCCAUGUGAGGAUAUGUUGUUAGCUUUUUGCCGUAAGCCAUAUAGAAGGCACGGGUG”, the “apparent Kd” value was 20.1 nM under setting [1] and 22.3 nM under setting [2].

In the case of “AAUCGAUGAUCAGGAUAUGUGGAGCCUCUAAGCGAAGAGGCGUACAUGAGGAUCACCCAUGUGACACAGAAGGGAUACAUGCGG”, the “apparent Kd” value runs as follows: under setting [3], 64.2 nM; under setting [4], 8.2 nM.

In the case of “GUCAGCUCGUGAGGAUAUACAACACUGCUUCGGCAGUGUAUUAAGAUCACAUGAGGAUCACCCAUGUAGAAGGCACGAGCUGAG”, the “apparent Kd” value came to 13 nM under setting [1] and 200 nM under setting [2].

In the case of “GUUGUGUAUGUAGGAUAUGCGAAGCAAAGCUUCGCAGAAGGACAUGAGGAUCACCCAUGUAUUGCAGCCUGCAAUCAGGCUGCU”, the “apparent Kd” value stood at 41.6 nM under setting [1] and 175 nM under setting [2].

Regarding “UUAAUUAAAGUGAGGAUAUCUAGAGCCUCGGCUCUAGAGAAGGCACAUGAGGAUCACCCAUGUCUCAAUUAAUU”, the “apparent Kd” value came to 15.7 nM under setting [1] and 26.8 nM under setting [2].

On to “GCGGGAUGAGUCGUUGGUUCACAUGAGGAUCACCCAUGUAGGGAGGAUAUACAUCUGGUCCCGGAGUAGAAGGCCCUACAUCGG”, for which the “apparent Kd” value runs as follows: under setting [1], 163 nM; under setting [2], 107 nM.

With “ACGAUACAUGAGGAUCACCCAUGUUAGGAUAUACGCAUGCAUGCAUGCAUGCAUGCAAGUAGAAGGAACCAUGC”, the “apparent Kd” value is, setting by setting: under setting [1], 27.5 nM; under setting [2], 26.8 nM.

“UUUUCGCGCGCAGGAUAUCCCAUGUGGUUCACACAUGAGGAUCACCCAUGUUUCACCCAUGUGCGGGAGAAGGGUGCGCGUUUC”: the “apparent Kd” value under setting [3] is 368 nM and the “apparent Kd” value under setting [4] turned out to be 189 nM.

On to “CUGCUCCGUGUAGGAUAUGCAUACUCCCAUUAUGCAGAAGGACAUGAGGAUCACCCAUGUAUGUUAUUAUCAUGUGUUGCGUGC”, for which the “apparent Kd” value amounted to 42.5 nM under setting [1] and 185 nM under setting [2].

For “AUGGAUAUCACAGGAUAUGCUAUGGAUACCAUAGCAGAAGGGUGAUCCAUCCUAUGUAAAUACAUGAGGAUCACCCAUGUGUCC”, the “apparent Kd” value under setting [3] is 50 nM and the “apparent Kd” value under setting [4] amounted to 35.7 nM.

On to “GUAUCGUGAGGAUAUCAUGAUUGACUUAAUUUAUGUCAGCGUGAGAAGGCACAUGAGGAUCACCCAUGUGAUUA”, for which the “apparent Kd” value worked out at 22.8 nM under setting [1] and 54.8 nM under setting [2].

Turning to “GUCAGCUCGUGAGGAUAUACAACACUGCUUUGGCAGUGUAUUAAGAUCACAUGAGGAUCACCCAUGUAGAAGGCACGAGCUGAU”, the “apparent Kd” value reads like this: under setting [1], 13.2 nM; under setting [2], 228 nM.

For “UUGGACGUCGUAGGAUAUGUAGGAUAUUCCUACAUGAGGAUCACCCAUGUUGACAUGGAUGAAGGACAGAAGGACGAUGUCCAU”, the “apparent Kd” value by setting is: under setting [3], 276 nM; under setting [4], 357 nM.

Take “CAUUCGUGUCUAGGAUAUGAGUGACAAGCGCGAGAUUUUCUCGCCGCUAGCUCAGAAGGAGACAUGAGGAUCACCCAUGUAAGG”: the “apparent Kd” value is, setting by setting: under setting [1], 60.1 nM; under setting [2], 11.8 nM.

Take “UAUUUGCAAGGAUAUGAUUUAAGUAACAUGAGGAUCACCCAUGUUUAUCCGUUGUUAUGUUCAGAAGGUGCGUGAU”: the “apparent Kd” value by setting is: under setting [1], 50.8 nM; under setting [2], 72.4 nM.

On to “GGUGCAUAUGAGAAGGCGAUCAUGAAACAUGAUCGAGGAUAUCAUGUAAACAUGAGGAUCACCCAUGUAUGGGUAAAGUGCAUC”, for which the “apparent Kd” value is 444 nM under setting [3] and 27.1 nM under setting [4].

Take “GUGCUUAACUAGAAGGCCGUAUGCAAAGCAUACGGAGGAUAUGGGUUCCGGAAACGGACAUGAGGAUCACCCAUGUGGCACAAA”: the “apparent Kd” value is, setting by setting: under setting [3], 111 nM; under setting [4], 12.7 nM.

“GCAGCGUAUGUAGGAUAUCGGUCAGAUUCUGAUCGAGAAGGACAUGAGGAUCACCCAUGUAAAUUACCGACUUUGUCGGGCUGC”: the “apparent Kd” value by setting is: under setting [1], 6.73 nM; under setting [2], 8.18 nM.

As for “AGUAAGAUGCAGAAGGUGUUAGCUAGAGCUACGACAUGAGGAUCACCCAUGUACAAAAGCCCGUACAAGGAUAUGCAUCUUACA”, the “apparent Kd” value by setting is: under setting [3], 4.46 nM; under setting [4], 4.21 nM.

Turning to “GGUACCUUCACAGGAUAUGCUAUCCUUUGGGUAGCAGAAGGGUGAUAACAUGAGGAUCACCCAUGUGGUACCGGGCGUGAGCCC”, the “apparent Kd” value by setting is: under setting [3], 1180 nM; under setting [4], 109 nM.

On to “AUUCACCGAGGAUAUACAUGAGGAUCACCCAUGUAAAAGAAACGGUGCCAUCGGUCGUGUAGAAGGUGGUGUUA”, for which the “apparent Kd” value is 16.6 nM under setting [1] and 16.1 nM under setting [2].

For “AGGAAGUAAGGAUAUGCUGCUCGUCACUUGCGUGAUGAGUAGCAGAAGGUACAUGAGGAUCACCCAUGUAAAAA”, the “apparent Kd” value is, setting by setting: under setting [1], 23.7 nM; under setting [2], 18.5 nM.

Take “UAUAACCGAGGAUAUACAUGAGGAUCACCCAUGUAAUGUAGUAUAAUGUAUGUAAAAUGUAGAAGGUGGGAUGU”: the “apparent Kd” value reads like this: under setting [1], 54.4 nM; under setting [2], 47 nM.

With “UGGGCGAGCCCAGUACUCACACAUGAGGAUCACCCAUGUGACGAGGAUAUAGACAGCGAUGCGUGCUAGAAGGCGUCACGGUAG”, the “apparent Kd” value came to 10.9 nM under setting [1] and 35.3 nM under setting [2].

With “GAACUGAGGCAAAGCUUUAGUCGUACAUGAGGAUCACCCAUGUAGGAUAUGGUAGGCUUUGCUUACCAGAAGGACAGAGUGAUC”, the “apparent Kd” value stood at 102 nM under setting [1] and 139 nM under setting [2].

On to “UCCUAACAUGAGGAUCACCCAUGUGAGGAUAUGAUACUAUGUACUUCGGUACAUAGUAUCAGAAGGCACAUCCU”, for which the “apparent Kd” value stood at 19.1 nM under setting [1] and 26 nM under setting [2].

Consider “ACCGUUGAAGCAGGAUAUUACAGCGCCAGCGUGUAAGAAGGGCUUCAACAUGAGGAUCACCCAUGUUGGAGUACCUCAAAAGUG”, for which the “apparent Kd” value runs as follows: under setting [1], 5.14 nM; under setting [2], 31.4 nM.

As for “GUUACAUGAGGAUCACCCAUGUAUGUGUGGGAGUAAGUGUCUUAGGAUAUCUAUUAUUUAAAUUAAGAGAAGGAAGAUUGUUGU”, the “apparent Kd” value worked out at 123 nM under setting [3] and 137 nM under setting [4].

In the case of “GCCGAAAGUGUGAGGAUAUACCUAUGGAUACAUAGGUAGAAGGCACAUGAGGAUCACCCAUGUCCAAUAACGGC”, the “apparent Kd” value is, setting by setting: under setting [1], 205 nM; under setting [2], 647 nM.

For “UUUGGGUGGCUGGAGGAUAUUCGAGUGGUUACAUGAGGAUCACCCAUGUGUCGCGCGGUACGCGAGGAGAAGGCUGGCGGCCGUU”, the “apparent Kd” value stood at 79.7 nM under setting [3] and 37 nM under setting [4].

For “GAAUGUUGGCUAGGAUAUGCAUUUUGAGAGGUAGCAGAAGGAGCGCACAUGAGGAUCACCCAUGUUAGCAUUGGGCGUCUCUCA”, the “apparent Kd” value stood at 5.76 nM under setting [1] and 16.3 nM under setting [2].

For the sequence “GCACUUUUAUUUUAACCGUUUCGAACAUGAGGAUCACCCAUGUAGGAUAUGCUAAAAGUUGUGAUGCAGAAGGACAUUAAGUGC”, the “apparent Kd” value is, setting by setting: under setting [1], 7.15 nM; under setting [2], 7.29 nM.

Regarding “CAGCAUAAGUAGAAGGCUAUAUAUUUAAUUAUAUAAGGAUAUACAUGAGGAUCACCCAUGUGUUCCAGCUGAAUAAUAAUAUAU”, the “apparent Kd” value by setting is: under setting [1], 5.49 nM; under setting [2], 5.82 nM.

With “ACAUGAGACUAAGGAUAUGGUGUACCUACAUGUGACAUGAGGAUCACCCAUGUGGUAAGUAUGACUCAGAAGGUAGAGAUAUGU”, the “apparent Kd” value by setting is: under setting [3], 414 nM; under setting [4], 37.2 nM.

For “GUAAACCUAGGAUAUACAUGAGGAUCACCCAUGUAUUGAUCGUGCGGCUGUUCCGGAGGUAGAAGGAGGAACCU”, the “apparent Kd” value came to 20.7 nM under setting [1] and 34.2 nM under setting [2].

As to “UUCCGGCGUGUAGGAUAUGGAUCCGAUUAGGAUCCAGAAGGACAUGAGGAUCACCCAUGUACAUGUAAACAGUCAUCACCGGAU”, the “apparent Kd” value stood at 8.09 nM under setting [1] and 40.2 nM under setting [2].

As to “GGCGGAGUAGGAUAUACAUGAGGAUCACCCAUGUAACCUGAUGGCGUAGGUCUUCUAUGUAGAAGGGCUACGCC”, the “apparent Kd” value by setting is: under setting [1], 17.4 nM; under setting [2], 16.7 nM.

As for “GACCUACAUGAGGAUCACCCAUGUCAGGAUAUUUAACCGAUGUCACCCAUCGGUCCUUAGAGAAGGGAUGUGGC”, the “apparent Kd” value by setting is: under setting [1], 15 nM; under setting [2], 14.9 nM.

As to “GCAGGAUAAGUGAGGAUAUACCUCUGGAUACAGAGGUAGAAGGCACAUGAGGAUCACCCAUGUCUAUCACCUGC”, the “apparent Kd” value under setting [1] was 16 nM and the “apparent Kd” value under setting [2] turned out to be 41.3 nM.

“UACCUCUCAGGAUAUGAGCAGCAGGACAUGAGGAUCACCCAUGUUAUAUAGGGUCCUGGUUUAGAAGGGAGCGAAU”: the “apparent Kd” value worked out at 26 nM under setting [1] and 28.1 nM under setting [2].

As to “UUCAUGUGAGGAUAUAAAAUGAAUAUAAAUUAUUAUCUUGAUUAGAAGGCACAUGAGGAUCACCCAUGUCUGAA”, the “apparent Kd” value by setting is: under setting [1], 33.1 nM; under setting [2], 47.9 nM.

For the sequence “AUAUCCUAGAUAGGAUAUACUGAGGUUGAAUGGGUAGAAGGAUCGUUAGGGUAGACUACAUGAGGAUCACCCAUGUUGUUUAUU”, the “apparent Kd” value runs as follows: under setting [3], 43.1 nM; under setting [4], 40.1 nM.
